ChEMBL document CHEMBL3425450, “Neuroactive Steroids. 1. Positive Allosteric Modulators of the (γ-Aminobutyric Acid)A Receptor: Structure-Activity Relationships of Heterocyclic Substitution at C-21” (J Med Chem, 2015)
Values after ≈ are worked out from the molar mass of the structure shown.

Experiments:
[1] = molecular target: GABA-A receptor; agonist GABA site; assay: Positive allosteric modulation of recombinant alpha4beta3delta GABAA receptor (unknown origin) expressed in CHO cells assessed as potentiation of GABA-induced channel current treated for 30 s prior to GABA stimulation for 2s by manual patch assay; assay type: cell-based, Homo sapiens
[2] = Aqueous solubility of the compound at pH 7.4 by HPLC-MS/MS analysis; assay type: physicochemical; details: buffer
[3] = Lipophilicity, log D of the compound at 20 uM at pH 7.4 by HPLC-MS/MS analysis; assay type: physicochemical; details: buffer
[4] = molecular target: GABA-A receptor; anion channel; assay: Displacement of [3H]TBPS from GABAA receptor in Sprague-Dawley rat brain cortical membrane after 90 mins by liquid scintillation spectrometry
[5] = Ratio of drug level in brain to plasma in Sprague-Dawley rat at 5 mg/kg, iv after 30 mins by LC-MS/MS analysis; assay type: ADME, organism-based; set-up: dose 5 mg/kg, route intravenous; details: read-out: BPR
How it was run: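 Brain and plasma were sampled at a single point 30 min after the i.v. 5 mpk dose. The ratio was calculated from mean concentrations of 2 rats.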

[6] = Clearance in Sprague-Dawley rat at 5 mg/kg, iv and 20 mg/kg, po by LC-MS/MS analysis; assay type: ADME, organism-based; details: in vivo
How it was run: (§1)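 Rats were dosed i.v. at 5 mpk and orally at 20 mpk. Clearance and oral bioavailability were calculated from mean plasma concentrations of 2 rats.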

[7] = Clearance in mouse liver microsomes at 10 uM after 60 mins by HPLC-MS/MS analysis; assay type: ADME
[8] = Oral bioavailability in Sprague-Dawley rat at 20 mg/kg by LC-MS/MS analysis; assay type: ADME, organism-based; details: in vivo; how it was run: as §1
[9] = molecular target: GABA-A receptor; agonist GABA site; assay: Positive allosteric modulation of recombinant alpha1beta2gamma2 GABAA receptor (unknown origin) expressed in LTK cells assessed as potentiation of GABA-induced channel current treated for 30 s prior to GABA stimulation for 2s by Q-patch assay; assay type: cell-based, Homo sapiens
[10] = Clearance in rat liver microsomes at 10 uM after 60 mins by HPLC-MS/MS analysis; assay type: ADME
[11] = Clearance in human liver microsomes at 10 uM after 60 mins by HPLC-MS/MS analysis; assay type: ADME
[12] = Retention time of the compound by LC-MS analysis; assay type: physicochemical
How it was run: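 Eluents were water and acetonitrile, each with TFA, run as a 5 to 95% acetonitrile gradient over 1.5 min at 1.5 mL/min. Capillary voltage was 3.5 kV and fragmentor voltage 50 V.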

CC(=O)[C@H]1CC[C@H]2[C@@H]3CC[C@H]4C[C@H](O)CC[C@]4(C)[C@H]3CC[C@]12C [BREXANOLONE]
EC50 [1]: 75.5 nM | solubility [2]: 3.3 µM (≈ 1.05 µg/mL) | logD at 20 µM [3]: 4.9 | IC50 [4]: 22 nM | Kp at 0.5 h [5]: 1.8 | clearance [6]: 80 mL/min/kg | CLhep predicted at 10 µM [7]: 67.5 mL/min/kg | bioavailability [8]: 2.3% | EC50 [9]: 237 nM | CLhep predicted at 10 µM [10]: 55.7 mL/min/kg | CLhep predicted at 10 µM [11]: 8.33 mL/min/kg

C[C@@]1(O)CC[C@H]2[C@H](CC[C@@H]3[C@@H]2CC[C@]2(C)[C@@H](C(=O)Cn4cnnn4)CC[C@@H]32)C1
EC50 [1]: 394 nM | IC50 [4]: 69 nM | Retention_time [12]: 0.84 min | EC50 [9]: 2200 nM

C[C@@]1(O)CC[C@H]2[C@H](CC[C@@H]3[C@@H]2CC[C@]2(C)[C@@H](C(=O)Cn4cc5c(n4)CCCC5)CC[C@@H]32)C1
EC50 [1]: 178 nM | solubility [2]: 0.3 µM (≈ 0.132 µg/mL) | logD at 20 µM [3]: 5.7 | IC50 [4]: 24 nM | Retention_time [12]: 0.93 min | CLhep predicted at 10 µM [7]: 67.5 mL/min/kg | EC50 [9]: 724 nM | CLhep predicted at 10 µM [10]: 55.7 mL/min/kg | CLhep predicted at 10 µM [11]: 10.8 mL/min/kg

C[C@@]1(O)CC[C@H]2[C@H](CC[C@@H]3[C@@H]2CC[C@]2(C)[C@@H](C(=O)Cn4ccnc4)CC[C@@H]32)C1
EC50 [1]: 3130 nM | IC50 [4]: 21 nM | Retention_time [12]: 0.76 min | EC50 [9]: > 3000 nM

C[C@@]1(O)CC[C@H]2[C@H](CC[C@@H]3[C@@H]2CC[C@]2(C)[C@@H](C(=O)Cn4ncc5cnccc54)CC[C@@H]32)C1
EC50 [1]: 1400 nM | IC50 [4]: 33 nM | Retention_time [12]: 0.75 min | EC50 [9]: > 3000 nM

C[C@@]1(O)CC[C@H]2[C@@H](CC[C@@H]3[C@@H]2CC[C@]2(C)[C@@H](C(=O)Cn4cncn4)CC[C@@H]32)C1
EC50 [1]: 781 nM | IC50 [4]: 174 nM | Retention_time [12]: 0.84 min | EC50 [9]: > 3000 nM

C[C@@]1(O)CC[C@H]2[C@@H](CC[C@@H]3[C@@H]2CC[C@]2(C)[C@@H](C(=O)Cn4cnnn4)CC[C@@H]32)C1
EC50 [1]: 2140 nM | IC50 [4]: 214 nM | Retention_time [12]: 0.86 min | EC50 [9]: > 3000 nM

C[C@@]1(O)CC[C@H]2[C@H](CC[C@@H]3[C@@H]2CC[C@]2(C)[C@@H](C(=O)Cn4cc5cnccc5n4)CC[C@@H]32)C1
EC50 [1]: 1350 nM | IC50 [4]: 24 nM | Retention_time [12]: 1.06 min | EC50 [9]: > 3000 nM

C[C@@]1(O)CC[C@H]2[C@H](CC[C@@H]3[C@@H]2CC[C@]2(C)[C@@H](C(=O)Cn4cc5cccnc5n4)CC[C@@H]32)C1
EC50 [1]: 1020 nM | IC50 [4]: 42 nM | Retention_time [12]: 0.8 min | EC50 [9]: > 3000 nM

C[C@@]1(O)CC[C@H]2[C@H](CC[C@@H]3[C@@H]2CC[C@]2(C)[C@@H](C(=O)Cn4ncnn4)CC[C@@H]32)C1
EC50 [1]: 345 nM | solubility [2]: 2.5 µM (≈ 0.966 µg/mL) | logD at 20 µM [3]: 4.5 | IC50 [4]: 6 nM | Retention_time [12]: 0.87 min | Kp at 0.5 h [5]: 2.3 | clearance [6]: 18.3 mL/min/kg | CLhep predicted at 10 µM [7]: 67.5 mL/min/kg | bioavailability [8]: 41% | EC50 [9]: 1150 nM | CLhep predicted at 10 µM [10]: 39.3 mL/min/kg | CLhep predicted at 10 µM [11]: 5.5 mL/min/kg

C[C@@]1(O)CC[C@H]2[C@@H](CC[C@@H]3[C@@H]2CC[C@]2(C)[C@@H](C(=O)Cn4ncnn4)CC[C@@H]32)C1
EC50 [1]: 292 nM | solubility [2]: 0.9 µM (≈ 0.348 µg/mL) | logD at 20 µM [3]: 4.5 | IC50 [4]: 31 nM | Retention_time [12]: 0.88 min | Kp at 0.5 h [5]: 2 | clearance [6]: 8.33 mL/min/kg | CLhep predicted at 10 µM [7]: 33.8 mL/min/kg | bioavailability [8]: 67% | EC50 [9]: 945 nM | CLhep predicted at 10 µM [10]: 14.3 mL/min/kg | CLhep predicted at 10 µM [11]: 1.67 mL/min/kg

C[C@@]1(O)CC[C@H]2[C@H](CC[C@@H]3[C@@H]2CC[C@]2(C)[C@@H](C(=O)Cn4ccnn4)CC[C@@H]32)C1
EC50 [1]: 1830 nM | IC50 [4]: 27 nM | Retention_time [12]: 0.84 min | EC50 [9]: 1840 nM

CC(=O)[C@H]1CC[C@H]2[C@@H]3CC[C@H]4C[C@](C)(O)CC[C@]4(C)[C@H]3CC[C@]12C [GANAXOLONE]
EC50 [1]: 103 nM | solubility [2]: 0.7 µM (≈ 0.233 µg/mL) | logD at 20 µM [3]: 5.3 | IC50 [4]: 42 nM | Kp at 0.5 h [5]: 4 | clearance [6]: 51.7 mL/min/kg | CLhep predicted at 10 µM [7]: 67.5 mL/min/kg | bioavailability [8]: 10% | EC50 [9]: 266 nM | CLhep predicted at 10 µM [10]: 55.7 mL/min/kg | CLhep predicted at 10 µM [11]: 6.5 mL/min/kg

CC(=O)[C@H]1CC[C@H]2[C@@H]3CC[C@@H]4C[C@](C)(O)CC[C@@H]4[C@H]3CC[C@]12C
EC50 [1]: 119 nM | IC50 [4]: 55 nM | EC50 [9]: 371 nM

C[C@@]1(O)CC[C@H]2[C@H](CC[C@@H]3[C@@H]2CC[C@]2(C)[C@@H](C(=O)Cn4ncc5cccnc54)CC[C@@H]32)C1
EC50 [1]: 1870 nM | IC50 [4]: 16 nM | Retention_time [12]: 0.9 min | EC50 [9]: 1750 nM
